Key:
[1] = molecular target: Glutamate receptor ionotropic, AMPA (Rattus norvegicus) (UniProt P19491+P19492+P19493+P19490); test: Inhibition of Ionotropic glutamate receptor AMPA-preferring non-NMDA receptors was measured in oocytes expressing rat brain poly(A)+ RNA isolated from the cerebral cortex.; format: cell-based; settings: Oocyte
[2] = molecular target: Glutamate NMDA receptor (Rattus norvegicus) (UniProt P35439+Q00959+Q00960+Q00961+Q62645+Q8VHN2+Q9R1M7); test: Inhibition of N-methyl-D-aspartate glutamate receptor was measured in oocytes expressing cloned rat brain receptor subunits (NR1A/2C); format: cell-based; settings: Oocyte
Procedure, shortened: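 Xenopus oocytes expressing cloned rat NR1A/2C subunits, voltage-clamped at -70 mV. Currents were evoked by 1 μM glycine plus 100 μM glutamate. The apparent dissociation constant (Kb) was calculated from current inhibition assuming simple competitive antagonism, and reported with 95% confidence intervals adjusted to the linear scale.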

[3] = Selectivity index measured as the kb ratio of AMPA to that of NMDA.
Procedure, shortened: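 Steady-state selectivity index: Kb at AMPA receptors (rat cortex poly(A)+ RNA oocytes, 10 μM AMPA) divided by Kb at NR1A/2C NMDA receptors (1 μM glycine, 100 μM glutamate), both from oocyte current inhibition at -70 mV.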

[4] = molecular target: Glutamate receptor ionotropic, NMDA 1 (Rattus norvegicus, UniProt P35439); test: Antagonism of N-methyl-D-aspartate glutamate receptor 1 sites using [3H]DCKA as a radioligand

SMILES | Kb [1] [nM] | Kb [2] [nM] | Selectivity index [3] | IC50 [4] [nM]
O=c1cc(O)c2c([nH]c1=O)C[C@H](Cl)[C@@H](Cl)C2 | 780 | 42 | 19 | 130
O=c1cc(O)c2c([nH]c1=O)C1CCC2CC1 | 79000 | 260 | 300 | 
CC1Cc2[nH]c(=O)c(=O)cc(O)c2CC1C (stereo unspecified) | 5300 | 120 | 44 | 

More lines, now with the values ahead:

Kb [1] [nM] | Kb [2] [nM] | Selectivity index [3] | IC50 [4] [nM] | SMILES
510 | 4.1 | 120 |  | CC1c2c(O)cc(=O)c(=O)[nH]c2C[C@H](Cl)[C@H]1Cl (stereo partly specified)
 | 2800 | 75 |  | O=c1cc(O)c2c([nH]c1=O)C1CCC2C1 (stereo unspecified)
720 | 2.8 | 260 |  | CCC1c2c(O)cc(=O)c(=O)[nH]c2C[C@H](Cl)[C@H]1Cl (stereo partly specified)
23000 | 740 | 31 |  | O=c1cc(O)c2c([nH]c1=O)CCCC2

Source: ChEMBL document CHEMBL1130388, “Synthesis of racemic 6,7,8,9-tetrahydro-3-hydroxy-1H-1-benzazepine-2,5-diones as antagonists of N-methyl-d-aspartate (NMDA) and alpha-amino-3-hydroxy-5-methylisoxazole-4-propionic acid (AMPA) receptors” (J Med Chem, 1997)
